Data taken from ChEMBL document CHEMBL1268883, “Plasma-mediated release of morphine from synthesized prodrugs” (Bioorg Med Chem Lett, 2010).

How the values were obtained:
[1] = Induction of morphine release at 37.5 nmol in presence of guinea pig plasma assessed as morphine level per ml plasma by UPLC; assay type: cell-free, Cavia porcellus
How it was run: (§1)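 Rates were taken from the linear 0–15 min time points. The mix held 37.5 nmol PDB initial and 150 µl plasma or enzyme sample (BCE 0.5 U/ml, HSA 25 mg/ml) in 300 µl total at 37 °C. After ANDM deproteinisation, morphine was measured by UPLC. Rates are expressed per ml of plasma or of enzyme sample at its human-plasma level.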

[2] = Induction of morphine release at 37.5 nmol in presence of 25 mg/ml HSA assessed as morphine level after 2 to 6 hrs by UPLC; details: human
How it was run: (§2)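 PDB (37.5 nmol initial) incubated at 37 °C in 300 µl total with 150 µl sample: purified human serum BCE (0.5 U/ml) or HSA (25 mg/ml), both equivalent to 50% of serum levels, or 50% human plasma in PBS. Aliquots taken over time, mixed with 2 vol ice-cold 10% DMSO in acetonitrile, centrifuged. Supernatant run on UPLC. Morphine quantified from morphine standard curve (1.6–1.75 min peak area).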

[3] = Induction of morphine release at 37.5 nmol in presence of HSA assessed as morphine level per mg of protein by UPLC; details: human
Plasma [4] = experiment: Induction of morphine release at 37.5 nmol in presence of rat plasma assessed as morphine level per ml plasma by UPLC; assay type: cell-free; how it was run: as §1
Plasma [5] = experiment: Induction of morphine release at 37.5 nmol in presence of 50% human plasma after 6 hrs by UPLC; assay type: cell-free; how it was run: as §2
[6] = Induction of morphine release at 37.5 nmol in presence of 0.5 U/ml butyryl choline esterase assessed as morphine level after 3 to 6 hrs by UPLC; assay type: physicochemical; details: isolated protein; how it was run: as §2
Plasma [7] = experiment: Induction of morphine release at 37.5 nmol in presence of human plasma assessed as morphine level per ml plasma by UPLC; assay type: cell-free; how it was run: as §1
[8] = Induction of morphine release at 37.5 nmol in presence of butyryl choline esterase assessed as morphine level per mg of protein by UPLC; details: isolated protein
Plasma [9] = experiment: Induction of morphine release at 37.5 nmol in presence of 50% human plasma after 15 mins by UPLC; assay type: cell-free; details: 0.25 h; how it was run: as §2
[10] = Induction of morphine release at 37.5 nmol in presence of 0.5 U/ml butyryl choline esterase assessed as morphine level after 15 mins by UPLC; assay type: physicochemical; details: isolated protein, 0.25 h; how it was run: as §2
[11] = Induction of morphine release at 37.5 nmol in presence of 25 mg/ml HSA assessed as morphine level after 15 mins by UPLC; details: human, 0.25 h; how it was run: as §2
Plasma [12] = experiment: Induction of morphine release at 37.5 nmol in presence of mouse plasma assessed as morphine level per ml plasma by UPLC; assay type: cell-free; how it was run: as §1
[13] = Stability in PBS solution up to 24 hrs; assay type: physicochemical; details: buffer
How it was run: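 PDA incubated in PBS under the plasma-incubation conditions for up to 24 h, then analysed by UPLC.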

[14] = Induction of morphine release at 37.5 nmol in presence of 50% human plasma assessed as disappearance of compound peak during 5 to 10 mins at 250 uM; assay type: cell-free; details: read-out: Activity
How it was run: (§3)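 PDA (250 µM) incubated with 50% plasma in PBS at 37 °C. Aliquots were withdrawn at intervals, quenched with 2 vol ice-cold 10% DMSO/acetonitrile and centrifuged. The supernatant was analysed by UPLC, following the PDA peak (4.3–4.4 min) and the morphine peak. Morphine was calculated from a morphine standard curve.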

[15] = Induction of morphine release at 37.5 nmol in presence of 50% mouse plasma assessed as disappearance of compound peak during 5 to 10 mins at 250 uM; assay type: cell-free; details: read-out: Activity; how it was run: as §3
[16] = Induction of morphine release at 37.5 nmol in presence of 50% rat plasma assessed as disappearance of compound peak during 5 to 10 mins at 250 uM; assay type: cell-free; details: read-out: Activity; how it was run: as §3
[17] = Induction of morphine release at 37.5 nmol in presence of 50% guinea pig plasma assessed as disappearance of compound peak during 5 to 10 mins at 250 uM; assay type: cell-free, Cavia porcellus; details: read-out: Activity; how it was run: as §3
SK-N-SH = experiment: Induction of morphine release in human SK-N-SH cells assessed as morphine induced inhibition of forskolin-induced cAMP production ny chemiluminescent assay; assay type: cell-based
How it was run: (§4)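 PDA (0.8 mM) was preincubated 24 h with PBS or 50% human plasma. SK-N-SH cells were switched to serum-free medium, exposed to the solutions (equivalent to 5 µM prodrug) for 15 min, then given 5 µM forskolin or vehicle for 15 min. Cells were rinsed and lysed, and cAMP was measured by chemiluminescent assay against a cAMP standard curve.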

[18] = Induction of morphine release in PBS solution assessed as morphine induced inhibition of forskolin-induced cAMP production ny chemiluminescent assay; assay type: physicochemical; details: buffer; how it was run: as §4

Row | Compound | Activity [1] [nmol/min] | Activity [2] [%] | Activity [3] [nmol/min] | Activity (Plasma [4]) [nmol/min] | Activity (Plasma [5]) [%] | Activity [6] [%] | Activity (Plasma [7]) [nmol/min] | Activity [8] [nmol/min] | Activity (Plasma [9]) [%] | Activity [10] [%] | Activity [11] [%] | Activity (Plasma [12]) [nmol/min] | Stability [13] | metabolised at 250 µM [14] [%] | metabolised at 250 µM [15] [%] | metabolised at 250 µM [16] [%] | metabolised at 250 µM [17] [%] | Activity (SK-N-SH) | Activity [18]
1 | CN1CC[C@]23c4c5ccc(OC(=O)c6ccc(OCC(=O)NCCOCCOCCNC(=O)OC(C)(C)C)cc6)c4O[C@H]2[C@@H](O)C=C[C@H]3[C@H]1C5 | 2.9 | 2 | 0.3 | 4.2 | 20 | 4 | 1.1 | 0.8 | 4 | 2.5 | 1 | 20.9 |  |  |  |  |  |  | 
2 | CN1CC[C@]23c4c5ccc(OC(=O)CCC(=O)OC(C)(C)C)c4O[C@H]2[C@@H](O)C=C[C@H]3[C@H]1C5 |  |  |  |  |  |  |  |  |  |  |  |  | Stable | > 90 | > 90 | > 90 | > 90 | Active | Not Active
